From ChEMBL document CHEMBL1154608, “Substituted 2-aminothiopen-derivatives: a potential new class of GluR6-antagonists” (Eur J Med Chem, 2010) come the findings set out here.

One may read the inhibition as the drop in the measured response relative to a control, in per cent.

Data set [1] deals with Glutamate receptor ionotropic kainate 2 (Homo sapiens) (UniProt Q13002). Description: Antagonist activity at human recombinant GluR6 expressed in HEK cells coexpressing aequorine assessed as inhibition of glutamate-induced Ca2+ influx at 10 uM by luminescence reporter assay relative to control. As to conditions: HEK293. Background: In a reporter assay the amount or activity of a reporter protein is the signal.

Data set [2] has as its target Glutamate receptor ionotropic kainate 1 (Homo sapiens) (UniProt P39086). Description: Antagonist activity at human recombinant GluR5 expressed in HEK cells coexpressing aequorine assessed as inhibition of glutamate-induced Ca2+ influx at 10 uM by luminescence reporter assay relative to control. The following applies: HEK293.
Data set [3] deals with N2a. Kind of data set: Cytotoxicity against mouse N2A cells at 100 uM after 24 hrs by MTT assay. The class given is cell-based. A digest of the protocol: (§1)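 Cell viability was measured by MTT in N2A neuroblastoma and COS7 monkey kidney cells after 24 h compound incubation. Formazan was released with lysis buffer and absorbance was read at 590 nm.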
Data set [4] in a line: Cytotoxicity against monkey COS7 cells at 0.1 to 10 uM after 24 hrs by MTT assay. The following applies: chlorocebus aethiops, cos-7, 24 h.
Data set [5] is described as follows: Cytotoxicity against monkey COS7 cells at 100 uM after 24 hrs by MTT assay. The following applies: chlorocebus aethiops, cos-7, 24 h. On the technique in general: Formazan colour is commonly taken as a measure of viable cells.
Data set [6] deals with N2a. Kind of data set: Cytotoxicity against mouse N2A cells at 0.1 to 10 uM after 24 hrs by MTT assay. In kind it is cell-based. Put shortly: as §1
In data set [7] the target is Glutamate receptor ionotropic kainate 1 (Homo sapiens) (UniProt P39086). Description: Antagonist activity at human recombinant GluR5 expressed in HEK cells coexpressing aequorine assessed as inhibition of glutamate-induced Ca2+ influx at 100 uM by luminescence reporter assay relative to control. The following applies: HEK293.
For data set [8], the target named is Glutamate receptor ionotropic kainate 2 (Homo sapiens) (UniProt Q13002). Kind of data set: Antagonist activity at human recombinant GluR6 expressed in HEK cells coexpressing aequorine assessed as inhibition of glutamate-induced Ca2+ influx at 100 uM by luminescence reporter assay relative to control. As to conditions: HEK293.

Glutamate receptor ionotropic kainate 1 (Homo sapiens), sequence (P39086 whole entry, looked up): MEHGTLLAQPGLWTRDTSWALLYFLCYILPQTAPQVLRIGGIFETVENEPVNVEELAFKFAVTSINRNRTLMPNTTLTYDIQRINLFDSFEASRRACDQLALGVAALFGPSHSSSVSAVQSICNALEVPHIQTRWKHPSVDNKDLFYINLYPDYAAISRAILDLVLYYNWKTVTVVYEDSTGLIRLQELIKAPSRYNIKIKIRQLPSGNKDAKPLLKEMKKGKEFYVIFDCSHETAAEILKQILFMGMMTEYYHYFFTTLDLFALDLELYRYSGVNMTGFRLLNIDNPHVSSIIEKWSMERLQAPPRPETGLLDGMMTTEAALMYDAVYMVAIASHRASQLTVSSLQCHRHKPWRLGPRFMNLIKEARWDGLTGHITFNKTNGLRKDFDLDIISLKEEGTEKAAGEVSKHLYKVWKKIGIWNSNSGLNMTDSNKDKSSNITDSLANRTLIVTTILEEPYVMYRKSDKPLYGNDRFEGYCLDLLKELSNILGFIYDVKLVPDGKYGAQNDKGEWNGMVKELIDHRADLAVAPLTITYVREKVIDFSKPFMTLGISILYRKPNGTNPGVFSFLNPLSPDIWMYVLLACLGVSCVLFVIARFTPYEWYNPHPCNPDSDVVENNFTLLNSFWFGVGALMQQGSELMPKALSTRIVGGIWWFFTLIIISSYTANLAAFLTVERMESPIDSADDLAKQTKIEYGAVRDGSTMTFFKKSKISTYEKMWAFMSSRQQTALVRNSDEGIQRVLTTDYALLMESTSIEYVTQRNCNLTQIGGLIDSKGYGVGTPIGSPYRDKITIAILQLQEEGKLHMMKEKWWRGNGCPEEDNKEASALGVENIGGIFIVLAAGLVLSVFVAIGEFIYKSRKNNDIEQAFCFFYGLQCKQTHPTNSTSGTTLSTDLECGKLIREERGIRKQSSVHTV
Glutamate receptor ionotropic kainate 2 (Homo sapiens), sequence (Q13002 whole entry, looked up): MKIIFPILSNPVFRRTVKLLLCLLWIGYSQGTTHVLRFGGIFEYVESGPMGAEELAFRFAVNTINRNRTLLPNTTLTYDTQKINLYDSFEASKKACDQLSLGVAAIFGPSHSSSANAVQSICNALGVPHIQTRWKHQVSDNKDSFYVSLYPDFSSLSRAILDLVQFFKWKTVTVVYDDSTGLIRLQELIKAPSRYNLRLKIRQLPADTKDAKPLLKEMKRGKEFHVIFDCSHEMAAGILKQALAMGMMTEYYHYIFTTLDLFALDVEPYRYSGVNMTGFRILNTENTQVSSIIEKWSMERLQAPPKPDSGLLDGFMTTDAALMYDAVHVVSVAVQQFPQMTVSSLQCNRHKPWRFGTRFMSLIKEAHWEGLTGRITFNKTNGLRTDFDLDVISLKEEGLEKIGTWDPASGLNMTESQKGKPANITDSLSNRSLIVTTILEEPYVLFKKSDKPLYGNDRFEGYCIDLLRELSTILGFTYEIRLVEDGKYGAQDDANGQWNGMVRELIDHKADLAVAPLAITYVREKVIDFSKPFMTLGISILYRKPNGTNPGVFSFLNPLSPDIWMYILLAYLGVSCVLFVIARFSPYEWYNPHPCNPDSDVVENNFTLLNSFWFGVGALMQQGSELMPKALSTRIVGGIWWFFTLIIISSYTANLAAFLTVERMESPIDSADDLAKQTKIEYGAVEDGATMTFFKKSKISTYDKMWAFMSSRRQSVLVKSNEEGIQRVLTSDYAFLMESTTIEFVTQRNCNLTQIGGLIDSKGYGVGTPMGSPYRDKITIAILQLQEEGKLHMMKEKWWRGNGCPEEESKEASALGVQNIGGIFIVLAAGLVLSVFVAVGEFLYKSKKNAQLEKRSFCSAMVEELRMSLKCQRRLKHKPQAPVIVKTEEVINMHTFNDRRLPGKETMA

Take `CCOC(=O)c1c(N)sc2c1CCCC2`: the figures for the inhibition in data set [1] and in data set [2] were 11% and 7%, respectively.

Regarding `CCOC(=O)c1c(N)sc(-c2ccccc2)c1C`, the Activity entry in the data set with N2a [3] was “Toxic”; in data set [4], “Non-toxic”; in data set [5], “Toxic”; in the data set on N2a [6], “Non-toxic”. Moreover, the inhibition in data set [2] stood at 12%.

In the case of `CCNC(=S)Nc1sc(-c2ccccc2)c(C)c1C(=O)OCC`, the inhibition in data set [1] was -6.5%; in data set [2], 7%.

In the case of `CCCOC(=O)c1c(N)sc(-c2ccccc2)c1C`, the Activity result with N2a [3] is “Toxic”; in data set [4], “Non-toxic”; in data set [5] it was “Toxic”; in the data set on N2a [6], “Non-toxic”. For the same molecule, the inhibition in data set [2] came to 5%.

With `CCn1c(=O)[nH]c2sc3c(c2c1=O)CCCC3`, the inhibition in data set [1] was 7.1%; in data set [2] it was 6%.

`CCOC(=O)c1c(N)sc(-c2ccccc2Cl)c1C`: the inhibition in data set [2] is 10%.

Take `CCOC(=O)c1c(NC(=O)CN2CCOCC2)sc(-c2ccccc2)c1C`: the inhibition in data set [1] was 9%; in data set [2], 14%.

As to `CCOC(=O)c1c(NC)sc(-c2ccccc2)c1C`, the values for the inhibition in data set [1] and in data set [2] were 19% and 4.5%, respectively.

Consider `CCSc1nc2sc3c(c2c(=O)[nH]1)CCCC3`, for which the figures for the inhibition in data set [1] and in data set [2] were 4% and 8%, respectively.

Consider `CCOC(=O)c1c(NC(=O)CNCc2ccccc2)sc(-c2ccccc2)c1C`, for which the inhibition in data set [1] stood at 4%; in data set [2], 25%.

Consider `CCNC(=O)c1c(N)sc(-c2ccccc2)c1C`, for which the inhibition was found to be 4% in data set [1] and 9% in data set [2].

As for `CCSc1nc2sc(-c3ccccc3)c(C)c2c(=O)[nH]1`, the inhibition in data set [1] amounted to 0%; in data set [2] it was 1%.

For `Cc1c(-c2ccccc2)sc(N)c1C(=O)O`, the inhibition turned out to be 44% in data set [1] and 20% in data set [7].

For the molecule `CCOC(=O)c1c(-n2cccc2)sc(-c2ccccc2)c1C`, the inhibition was 2% in data set [1] and -1% in data set [2].

`Cc1c(-c2ccccc2)sc(N)c1C(N)=O`: the inhibition in data set [7] came out at 2%; in data set [8] it was 3%.

As to `CCOC(=O)c1c(NC(C)=O)sc(-c2ccccc2)c1C`, the inhibition in data set [1] came to 4%; in data set [2], 3%.

Take `CCOC(=O)c1c(N=NN(C)C)sc(-c2ccccc2)c1C`: in data set [2], the inhibition turned out to be 10%.

For `Cc1c(-c2ccccc2)sc(N)c1C(=O)c1ccccc1`, the inhibition in data set [2] worked out at 17%.

Regarding `CCNC(=O)Nc1sc2c(c1C(N)=O)CCCC2`, the inhibition is 12% in data set [1] and 0.1% in data set [2].

For the molecule `Cc1c(-c2ccccc2)sc2[nH]c(=S)[nH]c(=O)c12`, the inhibition is -2% in data set [1] and 10% in data set [2].

In the case of `CCOC(=O)Nc1sc(-c2ccccc2)c(C)c1C(N)=O`, the values for the inhibition in data set [1] and in data set [2] were 12% and 19%, respectively.

For the molecule `CCOC(=O)Nc1sc2c(c1C(N)=O)CCCC2`, the inhibition in data set [1] was 17%; in data set [2], 14%.

Regarding `CCOC(=O)c1c(N)sc(-c2ccc(F)cc2)c1C`, the inhibition in data set [2] turned out to be 0%.

Turning to `CCOC(=O)Nc1cc(C)c(-c2ccccc2)s1`, the inhibition in data set [1] was 18%; in data set [2], 1%.

Turning to `CCOC(=O)c1c(Cl)sc(-c2ccccc2)c1C`, the inhibition in data set [2] is 0%.

Consider `NC(=O)c1c(N)sc2c1CCCC2`, for which the inhibition was determined as 13% in data set [1] and 4% in data set [2].

Consider `Oc1nc(S)nc2sc3c(c12)CCCC3`, for which the inhibition is 0% in data set [1] and 17% in data set [2].

Turning to `CCNC(=O)Nc1sc(-c2ccccc2)c(C)c1C(N)=O`, the inhibition was 17% in data set [1] and 5.8% in data set [2].

`CCOC(=O)C(=O)Nc1sc(-c2ccccc2)c(C)c1C(=O)OCC`: the inhibition in data set [1] worked out at 10%; in data set [2], 4%.

On to `CCOC(=O)c1c(N)sc(-c2ccc(OC)cc2)c1C`, for which the inhibition in data set [2] came out at 1%.

Take `COC(=O)c1c(N)sc(-c2ccccc2)c1C`: the Activity entry (in data set [4]; in data set [5]; with N2a [6]) was “Non-toxic” in each case.

As to `CCOC(=O)Nc1sc(-c2ccccc2)c(C)c1C(=O)O`, the inhibition in data set [1] is 7%; in data set [2], 12%.

On to `CCOC(=O)c1c(N=C=S)sc(-c2ccccc2)c1C`, for which the Activity entry in the data set on N2a [3] was “Toxic”; in data set [4], “Non-toxic”; in data set [5], “Toxic”; with N2a [6] it was “Non-toxic”. In data set [2], the inhibition stood at 0%.

Take `CCOC(=O)c1cc(-c2ccccc2)sc1N`: the inhibition in data set [1] is -1%; in data set [7], 25%.

`CCn1c(=O)[nH]c2sc(-c3ccccc3)c(C)c2c1=O`: the inhibition in data set [1] amounted to 9.5%; in data set [2], 11.8%.

With `CCOC(=O)c1c(N=NN2CCOCC2)sc(-c2ccccc2)c1C`, the inhibition in data set [2] was found to be 4%.

On to `Cc1c(-c2ccccc2)sc(N)c1C(=O)OC(C)(C)C`, for which, in data set [2], the inhibition came to 4%.

Regarding `CCNC(=O)Nc1sc(-c2ccccc2)c(C)c1C(=O)OCC`, the inhibition in data set [1] stood at 9%; in data set [2], 0.5%.

Take `CCOC(=O)c1c(N=NC#N)sc(-c2ccccc2)c1C`: in data set [2], the inhibition came out at 7%.

With `Cc1c(-c2ccccc2)sc(N)c1C#N`, the inhibition in data set [2] amounted to 17%.

Regarding `CCOC(=O)c1c(NC(=O)c2ccccc2)sc(-c2ccccc2)c1C`, the inhibition was 5% in data set [1] and -3% in data set [2].

As for `CCOC(=O)c1c(N)sc(-c2ccccc2)c1-c1ccccc1`, the Activity result was “Toxic” in the data set with N2a [3], “Non-toxic” in data set [4] and “Non-toxic” in the data set with N2a [6]. In addition, the inhibition in data set [2] came to 13%.

For the molecule `CCOC(=O)c1c(NC(=O)C(F)(F)F)sc(-c2ccccc2)c1C`, the inhibition in data set [1] came to 20%; in data set [2] it was 18%.
